Laboratory results taken from ChEMBL document CHEMBL1122296, “Plasmin-activated prodrugs for cancer chemotherapy. 2. Synthesis and biological activity of peptidyl derivatives of doxorubicin” (1983).

What was measured:
Format in all cases: functional
[1] = species: Gallus gallus; assay: Inhibitory activity against the [3H]thymidine incorporation into DNA of Rous Sarcoma virus transformed chicken embryo fibroblasts at 24 hr of treatment; conditions: read-out: ED50 (the source's name)
[2] = species: Gallus gallus; assay: Inhibitory activity against the [3H]thymidine incorporation into DNA of Rous Sarcoma virus transformed chicken embryo fibroblasts at 5 hr of treatment; conditions: read-out: ED50 (the source's name)
[3] = system: Mus musculus; assay: Median survival of treated/ control animals (%T/C) was determined by in vivo antitumor activity against the B16 melanoma cell line at a dose of 45 mg/kg administered intraperitoneally on day 5; conditions: route intraperitoneal
Summary of the method: (§1)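 Murine B16 melanoma implanted intraperitoneally in mice. Drug given intraperitoneally on days 5, 9 and 13 after implantation, with dose expressed as doxorubicin equivalents. Read-out is %T/C, the median survival of treated animals over that of untreated controls.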

[4] = Selectivity index between the ED50 value for normal cells to that of transformed chicken embryo fibroblast cells at 5 hr of treatment
[5] = system: Mus musculus; assay: Median survival of treated/ control animals (%T/C) was determined by in vivo antitumor activity against the B16 melanoma cell line at a dose of 75 mg/kg administered intraperitoneally on day 5; conditions: route intraperitoneal; summary of the method: as §1
[6] = system: Mus musculus; assay: Median survival of treated/ control animals (%T/C) was determined by in vivo antitumor activity against the B16 melanoma cell line at a dose of 15 mg/kg administered intraperitoneally on day 5; conditions: route intraperitoneal; summary of the method: as §1
[7] = Degree of improvement in the selective cytotoxicity of the prodrug (drug 10) to that of the parent drug (drug 1) at 5 hr of treatment; Value is measured as 5.8 times
[8] = Degree of improvement in the selective cytotoxicity of the prodrug (drug 10) to that of the parent drug (drug 1) at 24 hr of treatment; Value is measured as 6.8 times
[9] = system: Mus musculus; assay: Median survival of treated/ control animals (%T/C) was determined by in vivo antitumor activity against the B16 melanoma cell line at a dose of 5 mg/kg administered intraperitoneally on day 5; conditions: route intraperitoneal; summary of the method: as §1
[10] = Selectivity index between the ED50 value for normal cells to that of transformed chicken embryo fibroblast cells at 24 hr of treatment
[11] = system: Mus musculus; assay: Median survival of treated/ control animals (%T/C) was determined by in vivo antitumor activity against the B16 melanoma cell line at a dose of 30 mg/kg administered intraperitoneally on day 5; conditions: route intraperitoneal; summary of the method: as §1
[12] = system: Mus musculus; assay: Median survival of treated/ control animals (%T/C) was determined by in vivo antitumor activity against the B16 melanoma cell line at a dose of 60 mg/kg administered intraperitoneally on day 5; conditions: route intraperitoneal; summary of the method: as §1
[13] = species: Gallus gallus; assay: Inhibitory activity against the [3H]-thymidine incorporation into DNA of normal chicken embryo fibroblasts at 5 hr of treatment; conditions: read-out: ED50 (the source's name)
[14] = species: Gallus gallus; assay: Inhibitory activity against the [3H]thymidine incorporation into DNA of normal chicken embryo fibroblasts at 24 hr of treatment; conditions: read-out: ED50 (the source's name)
[15] = system: Mus musculus; assay: Median survival of treated/ control animals (%T/C) was determined by in vivo antitumor activity against the B16 melanoma cell line at a dose of 6 mg/kg administered intraperitoneally on day 5; conditions: route intraperitoneal; summary of the method: as §1
[16] = system: Mus musculus; assay: Median survival of treated/ control animals (%T/C) was determined by in vivo antitumor activity against the B16 melanoma cell line at a dose of 12 mg/kg administered intraperitoneally on day 5; conditions: route intraperitoneal; summary of the method: as §1
[17] = system: Mus musculus; assay: Median survival of treated/ control animals (%T/C) was determined by in vivo antitumor activity against the B16 melanoma cell line at a dose of 3 mg/kg administered intraperitoneally on day 5; conditions: route intraperitoneal; summary of the method: as §1
[18] = system: Mus musculus; assay: Median survival of treated/ control animals (%T/C) was determined by in vivo antitumor activity against the B16 melanoma cell line at a dose of 1 mg/kg administered intraperitoneally on day 5; conditions: route intraperitoneal; summary of the method: as §1
[19] = system: Mus musculus; assay: Median survival of treated/ control animals (%T/C) was determined by in vivo antitumor activity against the B16 melanoma cell line at a dose of 9 mg/kg administered intraperitoneally on day 5; conditions: route intraperitoneal; summary of the method: as §1

| Structure (SMILES) | EC50 [1] [µM] | EC50 [2] [µM] | T/C [3] [%] | Selectivity index [4] | T/C [5] [%] | T/C [6] [%] | Improvement [7] | Improvement [8] | T/C [9] [%] | Selectivity index [10] | T/C [11] [%] | T/C [12] [%] | EC50 [13] [µM] | EC50 [14] [µM] | T/C [15] [%] | T/C [16] [%] | T/C [17] [%] | T/C [18] [%] | T/C [19] [%] |
| --- | --- | --- | --- | --- | --- | --- | --- | --- | --- | --- | --- | --- | --- | --- | --- | --- | --- | --- | --- |
| COc1cccc2c1C(=O)c1c(O)c3c(c(O)c1C2=O)C[C@@](O)(C(=O)CO)C[C@@H]3OC1CC(NC(=O)[C@H](CCCCN)NC(=O)[C@H](CC(C)C)NC(=O)[C@H](N)C(C)C)C(O)C(C)O1 (stereo partly specified) | 0.8 | 26 | 105 | 2.1 | 121 | 103 | 5.8 | 6.8 | 105 | 3.8 | 97 | 113 | 54 | 3 |  |  |  |  |  |
| COc1cccc2c1C(=O)c1c(O)c3c(c(O)c1C2=O)C[C@@](O)(C(=O)CO)C[C@@H]3O[C@H]1C[C@H](N)[C@H](O)[C@H](C)O1 [DOXORUBICIN] | 0.18 | 2.5 |  | 0.36 |  |  | 5.8 | 6.8 |  | 0.56 |  |  | 0.9 | 0.1 | 158 | 68 | 137 | 111 | 90 |
| COc1cccc2c1C(=O)c1c(O)c3c(c(O)c1C2=O)C[C@@](O)(C(=O)CO)C[C@@H]3OC1CC(NC(=O)[C@H](CCCCN)NC(=O)[C@H](CC(C)C)NC(=O)[C@@H](NC(=O)OC(C)(C)C)C(C)C)C(O)C(C)O1.Cl (stereo partly specified) |  |  |  |  |  | 100 |  |  | 105 |  | 110 | 100 |  |  |  |  |  |  |  |
